What was measured:
[1] = tested on: T. brucei brucei 449 (strain: Lister 427, bloodstream form); assay: Trypanosome cell survival assay; assay type: cell-based; conditions: Trypanosoma brucei, 24 h, read-out: EC50 (24 h)
[2] = biological target: T1, Tpx WT/inhibitor complex (Trypanosoma brucei brucei, UniProt O77404); assay: SEC-MALS of Tpx/inhibitor complexes; assay type: binding, T. brucei; conditions: SEC-MALS at 100 μM protein concentration
T1 sequence (O77404 with tags, fused parts or gaps): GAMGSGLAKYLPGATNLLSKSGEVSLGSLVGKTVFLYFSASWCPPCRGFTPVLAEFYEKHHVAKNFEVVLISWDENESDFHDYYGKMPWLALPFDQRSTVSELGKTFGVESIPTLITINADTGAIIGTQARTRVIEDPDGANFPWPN
Method in brief: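 Covalent complexes were formed as for ITC (TCEP-reduced Tpx, 3-fold excess inhibitor, 30 min, 25 °C) and SEC-purified. 100 µM complex was run on Superdex 75 10/300 in 25 mM NaPi pH 7.5, 150 mM NaCl at 0.5 ml/min, room temperature. Molar mass came from multi-angle light scattering plus refractive index detection, using a Zimm model.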

Row | oligomeric state of Tpx/inhibitor complex [2] | Compound | EC50 [1]
1 |  | O=c1[nH]c(CCl)nc2scc(-c3ccccc3)c12 [CPT, 2-(Chloromethyl)-5-phenylthieno[2,3-d]pyrimidin-4(3H)-one] | 600 ± 300 nM
2 | remained monomeric | O=c1[nH]c(CCl)nc2scc(-c3ccc(C(F)(F)F)cc3)c12 [CtFT, 2-(Chloromethyl)-5-(4-(trifluoromethyl)phenyl)thieno[2,3-d]pyrimidin-4(3H)-one] | 2200 ± 600 nM

— publication PMC12324215 (bioRxiv, 2025)
